Assay results as given in ChEMBL document CHEMBL1137716, “Novel modifications in the series of O-(2-phthalimidoethyl)-N-substituted thiocarbamates and their ring-opened congeners as non-nucleoside HIV-1 reverse transcriptase inhibitors” (Eur J Med Chem, 2009).
pEC50: −log10 of the molar value. Active and inactive are the calls of the source. No rule for the calls is given here.

Tests used:
[1] = Cytotoxicity against mock-infected human MT4 cells by MTT assay; format: cell-based
How it was run: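 Mock-infected MT-4 cells, tested in parallel with the antiviral assay; viability read by MTT method; CC50 is the concentration lowering viability by 50%; mean of three separate experiments, triplicate variation under 10%.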

[2] = system: Human immunodeficiency virus 1; test: Antiviral activity against wild type HIV1 3B in human MT4 cells assessed as protection against viral induced cytopathogenicity by MTT assay; format: functional, organism-based; conditions: Human immunodeficiency virus 1, 3B
How it was run: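 MT-4 cells infected with HIV-1; 50% protection from virus-induced cytopathogenicity read by MTT method; EC50 in micromolar; mean of three separate experiments, triplicate samples varying under 10%.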

[3] = Selectivity index, ratio of CC50 for human MT4 cells to EC50 for HIV1 3B; format: toxicity, cell-based; conditions: read-out: Ratio CC50/EC50
How it was run: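 Ratio of CC50 in mock-infected MT-4 cells to EC50 for protection from HIV-1 cytopathogenicity, both read by MTT method.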

[4] = system: Human immunodeficiency virus 1; test: Antiviral activity against HIV1 3B Y181C/K103N double mutant in human MT4 cells assessed as protection against viral induced cytopathogenicity by MTT assay; format: functional, organism-based
How it was run: (§1)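 MT-4 cells infected with HIV-1 carrying the NNRTI-resistance mutation were assayed for protection from virus-induced cytopathogenicity, read out as cell viability by MTT. EC50 is the compound concentration giving 50% protection. Values are means of three separate experiments, with variation among triplicate samples under 10%. Efavirenz served as the reference.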

[5] = system: Human immunodeficiency virus 1; test: Antiviral activity against HIV1 3B Y181C resistant mutant in human MT4 cells assessed as protection against viral induced cytopathogenicity by MTT assay; format: functional, organism-based; conditions: Human immunodeficiency virus 1, 3B; how it was run: as §1
[6] = system: Human immunodeficiency virus 1; test: Antiviral activity against HIV1 3B K103R resistant mutant in human MT4 cells assessed as protection against viral induced cytopathogenicity by MTT assay; conditions: Human immunodeficiency virus 1, 3B

SMILES	CC50 [1] [µM]	pEC50 [2]	selectivity ratio [3]	Activity [4]	pEC50 [5]	pEC50 [6]
Cc1ccc(NC(=S)OC[C@@H](C)N2C(=O)c3ccccc3C2=O)cc1	76	7.15	1090	inactive	5.05	–
Cc1ccc2c(c1)C(=O)N(CCOC(=S)Nc1ccc(F)cc1)C2=O	100	7.52	3330	inactive	4.17	–
CCc1ccc(NC(=S)OCCN2C(=O)c3ccc(C)cc3C2=O)cc1	43	7.70	2150	inactive	4.80	–
Cc1ccc(NC(=S)OCC(C)N2C(=O)c3ccc(C)cc3C2=O)cc1 (racemic)	41	7.00	410	inactive	4.92	–
Cc1ccc2c(c1)C(=O)N(CCOC(=S)Nc1ccc(C#N)cc1)C2=O	57	8.00	5700	inactive	5.35	–
C[C@H](COC(=S)Nc1ccc(Cl)cc1)N1C(=O)c2ccccc2C1=O	48	8.00	4800	inactive	5.89	5.32
Cc1ccc2c(c1)C(=O)N(CCOC(=S)Nc1ccc(I)cc1)C2=O	89	8.00	8900	inactive	5.05	–
Cc1ccc2c(c1)C(=O)N(C(C)COC(=S)Nc1ccc(Cl)cc1)C2=O (racemic)	34	7.22	567	inactive	5.40	–
COc1ccc(NC(=S)OCCN2C(=O)c3ccc(C)cc3C2=O)cc1	> 100	7.52	> 3330	inactive	4.36	–
O=C1Nc2ccc(Cl)cc2[C@@](C#CC2CC2)(C(F)(F)F)O1 [EFAVIRENZ]	–	–	–	–	7.70	–
CCCCNC(=S)OCCN1C(=O)c2ccccc2C1=O	> 100	5.14	> 13.9	inactive	–	–
Cc1ccc2c(c1)C(=O)N(CCOC(=S)Nc1ccc(Br)cc1)C2=O	59	8.10	7380	inactive	–	–
Cc1ccc2c(c1)C(=O)N(CCOC(=S)Nc1ccc(Cl)c([N+](=O)[O-])c1)C2=O	> 100	7.30	> 2000	inactive	4.52	–
Cc1ccc(NC(=S)OC[C@H](C)NC(=O)c2ccccc2C(=O)O)cc1	> 100	4.86	> 7.2	inactive	–	–
O=C(O)c1ccccc1C(=O)NCCOC(=S)Nc1cc(F)cc(F)c1	> 100	4.21	> 1.6	inactive	–	–
S=C(NCCc1ccccn1)Nc1ccc(Br)cn1 [TROVIRDINE]	–	7.70	3000	–	4.82	–
Cc1ccc(NC(=S)OCCN2C(=O)c3ccc(C(C)(C)C)cc3C2=O)cc1	42	5.82	28	inactive	–	–
Cc1ccc(NC(=S)OCCN2C(=O)c3ccc(C)cc3C2=O)cc1	69	7.70	3450	inactive	–	–
O=C1c2ccccc2C(=O)N1CCOC(=S)Nc1ccc(Cl)c([N+](=O)[O-])c1	> 100	7.30	> 2000	inactive	5.55	–
Cc1ccc(NC(=S)OC[C@@H](C)NC(=O)c2ccccc2C(=O)O)cc1	> 100	5.64	> 43.5	inactive	–	–
O=C1c2ccccc2C(=O)N1CCOC(=S)NCC1CCCCC1	> 100	5.96	> 91	inactive	–	–
O=C1c2ccccc2C(=O)N1CCOC(=S)Nc1c(F)cccc1F	> 100	5.15	> 14.3	inactive	–	–
C[C@H](COC(=S)Nc1ccc(Cl)cc1)NC(=O)c1ccccc1C(=O)O	> 100	6.52	> 333	inactive	4.74	–
O=C1c2ccccc2C(=O)N1CCOC(=S)Nc1ccc(Cl)c(Cl)c1Cl	> 100	4.96	> 9.1	inactive	–	–
O=C(O)c1ccccc1C(=O)NCCOC(=S)Nc1c(F)cccc1F	> 100	4.35	> 2.2	inactive	–	–
